Assay results as given in PMC12757722 (Molecular Cancer Therapeutics, 2025).
One block for each molecule: values may come before it.

Key:
K-Ras = details: Goebel and colleagues; cited from earlier work
K-Ras (WT) [1] = molecular target: T1, K-Ras (WT) (Homo sapiens, UniProt P01116); experiment: MST binding of labeled nucleotide
K-Ras (G12C) [2] = molecular target: T2, K-Ras (G12C) (Homo sapiens, UniProt P01116, G12C); experiment: MST binding of labeled nucleotide
K-Ras (G12D) [3] = molecular target: T3, K-Ras (G12D) (Homo sapiens, UniProt P01116, G12D); experiment: SPA with [32P]GTP; type: binding
In short: (§1)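 Saturation binding used [32P]GTP (3,000 Ci/mmol) at 2.5 nmol/L–10 µmol/L, with nonspecific signal defined by 800 mmol/L imidazole. Counts were converted to pmol, and Kd and Bmax fitted from bound versus free GTP. Three independent experiments, technical triplicates.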

H-Ras = details: Feuerstein and colleagues; cited from earlier work
K-Ras (Q61H) [4] = molecular target: T4, K-Ras (Q61H) (Homo sapiens, UniProt P01116, Q61H); experiment: SPA with [32P]GTP; type: binding
In short: as §1

K-Ras (G12D) [5] = molecular target: T3, K-Ras (G12D); experiment: MST binding of labeled nucleotide; details: read-out: MST GTP Kd
Rho-A [6] = molecular target: T5, Rho-A (Homo sapiens, UniProt P61586); experiment: SPA with [32P]GTP; type: binding
In short: as §1

Rho-A [7] = molecular target: T5, Rho-A; experiment: MST binding of labeled nucleotide; details: read-out: MST GTP Kd
Rac-1 [8] = molecular target: T6, Rac-1 (Homo sapiens, UniProt P63000); experiment: MST binding of labeled nucleotide; details: read-out: MST GTP Kd
K-Ras (G12D) [9] = molecular target: T3, K-Ras (G12D); experiment: Filtration binding assay with α-[32P]GTP
In short: (§2)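 Nucleotide-free His10-tagged K-Ras (residues 2–185) was expressed in E. coli and purified by Ni affinity and SEC. Varying protein amounts were incubated with α-[32P]GTP (2,594 Ci/mmol; 2.88 nmol/L final) for 5 min at 23°C in 100 µL. Samples were filtered through 0.45-µm MCE membranes, washed with ice-cold GTP-free assay buffer, and dried filters counted for dpm. Kd came from saturation binding and kon from a time course.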

K-Ras (WT) [10] = molecular target: T1, K-Ras (WT); experiment: Filtration binding assay with α-[32P]GTP
In short: as §2

K-Ras (G12C) [11] = molecular target: T2, K-Ras (G12C); experiment: SPA with [32P]GTP; type: binding
In short: as §1

K-Ras (Q61H) [12] = molecular target: T4, K-Ras (Q61H); experiment: MST binding of labeled nucleotide; details: read-out: MST GTP Kd
K-Ras (WT) [13] = molecular target: T1, K-Ras (WT); experiment: SPA with [32P]GTP; type: binding
In short: as §1

Rac-1 [14] = molecular target: T6, Rac-1; experiment: SPA with [32P]GTP; type: binding
In short: as §1

T5 sequence (P61586 2-181): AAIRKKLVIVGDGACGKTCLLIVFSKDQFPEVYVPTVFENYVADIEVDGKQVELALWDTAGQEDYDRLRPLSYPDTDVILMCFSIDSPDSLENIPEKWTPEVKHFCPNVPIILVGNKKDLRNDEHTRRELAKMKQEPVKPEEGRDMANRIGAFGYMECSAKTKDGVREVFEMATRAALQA

Kd (K-Ras (WT) [1]; read-out: MST GDP Kd): 394 ± 54 nM | Kd (K-Ras (G12C) [2]; read-out: MST GDP Kd): 360 ± 34 nM
Structure (SMILES): Nc1nc2c(ncn2[C@@H]2O[C@H](COP(=O)(O)OP(=O)(O)O)[C@@H](O)[C@H]2O)c(=O)[nH]1 [GDP]
koff (K-Ras): 1.1e-05 s⁻¹ | kon (K-Ras): 4.22e+06 M⁻¹ s⁻¹

SPA Bmax (mol:mol) (K-Ras (G12D) [3]): 0.97 ± 0.01 mol:mol | Kd (K-Ras (G12D) [3]; read-out: SPA GTP Kd): 280 ± 19 nM | SPA Bmax (mol:mol) (K-Ras (Q61H) [4]): 0.96 ± 0.02 mol:mol | Kd (K-Ras (G12D) [5]): 244 ± 12 nM | SPA Bmax (mol:mol) (Rho-A [6]): 1.02 ± 0.02 mol:mol | Kd (Rho-A [6]; read-out: SPA GTP Kd): 129 ± 12 nM | Kd (Rho-A [7]): 130 ± 5 nM | Kd (Rac-1 [8]): 166 ± 10 nM | kon by filtration binding assay (K-Ras (G12D) [9]; G12D K-Ras mutant, time course study): 2.49e+08 M⁻¹ s⁻¹ | Filtration assay Bmax (mol:mol) (K-Ras (G12D) [9]; K-Ras (G12D)): 0.95 ± 0.02 mol:mol | Kd (K-Ras (G12D) [9]; read-out: Filtration assay GTP Kd, K-Ras (G12D), 23°C): 345 ± 25 nM | Filtration assay Bmax (mol:mol) (K-Ras (WT) [10]; K-Ras (WT)): 0.93 ± 0.03 mol:mol | kon by filtration binding assay (K-Ras (WT) [10]; K-Ras, time course study): 2.13e+08 M⁻¹ s⁻¹ | Kd (K-Ras (WT) [10]; read-out: Filtration assay GTP Kd, K-Ras (WT), 23°C): 228 ± 26 nM | Kd (K-Ras (WT) [1]; read-out: MST GTP Kd, 23°C): 463 ± 23 nM | SPA Bmax (mol:mol) (K-Ras (G12C) [11]): 0.94 ± 0.02 mol:mol | Kd (K-Ras (G12C) [11]; read-out: SPA GTP Kd): 359 ± 35 nM | Kd (K-Ras (Q61H) [12]): 157 ± 21 nM | SPA Bmax (mol:mol) (K-Ras (WT) [13]; K-Ras (WT), molar binding stoichiometry of GTP to protein): 1.00 ± 0.01 mol:mol | kon by SPA (K-Ras (WT) [13]; WT K-Ras): 3.22e+08 M⁻¹ s⁻¹ | Kd (K-Ras (WT) [13]; read-out: SPA GTP Kd, K-Ras (WT)): 246 ± 19 nM | Kd (K-Ras (G12C) [2]; read-out: MST GTP Kd): 207 ± 46 nM | SPA Bmax (mol:mol) (Rac-1 [14]): 1.03 ± 0.02 mol:mol | Kd (Rac-1 [14]; read-out: SPA GTP Kd): 151 ± 14 nM
Structure (SMILES): Nc1nc2c(ncn2[C@@H]2O[C@H](COP(=O)(O)OP(=O)(O)OP(=O)(O)O)[C@@H](O)[C@H]2O)c(=O)[nH]1 [GTP]
koff (H-Ras): 8e-05 s⁻¹ | kon (H-Ras): 2.9e+06 M⁻¹ s⁻¹
